Consider eight compounds from ChEMBL document CHEMBL4622977, “A CNS-Targeting Prodrug Strategy for Nuclear Receptor Modulators” (J Med Chem, 2020).

In general, Kp refers to tissue or fluid exposure divided by exposure in the circulation.

The nature of data set [1]: Prodrug conversion in C57BL/6 mouse brain assessed as bexarotene level at 9.14 umol/kg, ip measured after 1 hr in presence of FAAH inhibitor PF-3845 by LC-MS/MS analysis. The data set is classed as ADME, organism-based. The conditions noted are these: in vivo. The essentials: (§1)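 Male C57BL/6 mice (n=3) received PF-3845 at 1 mg/kg i.p., then prodrug at […] i.p. 1 h later; comparators received prodrug alone. Vehicle was DMSO. Whole brain was taken 1 h after prodrug and homogenized in water with d₆-sobetirome internal standard. It was extracted with EtOAc/MeCN and parent acid was measured by LC-MS/MS; mean ± SEM, 2-tailed unpaired t test.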

A short description of data set [2]: AUC (0.5 to 6 hrs) in C57BL/6 mouse brain assessed as bexarotene level at 9.14 umol/kg, ip by LC-MS/MS analysis. The data set is classed as ADME, organism-based. More on the design: dose 9.14 umol/kg, time 0.5-6 hr, route intraperitoneal. The conditions noted are these: in vivo, BLD = below limit of detection. Summed up: (§2)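 Male wild-type C57BL/6 mice (8−10 weeks, n=3 per time point) received parent drug or equimolar prodrug at […] i.p. in DMSO. Brain and serum were collected at 0.5, 2 and 6 h. Parent acid was quantified by LC-MS/MS against vehicle-tissue standard curves with d₆-sobetirome internal standard. AUC0.5–6 h was computed from the time course; mean ± SEM.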

Data set [3] in a line: AUC (0.5 to 6 hrs) in C57BL/6 mouse serum assessed as bexarotene level at 9.14 umol/kg, ip by LC-MS/MS analysis. The data set is classed as ADME, organism-based. Further details: dose 9.14 umol/kg, time 0.5-6 hr, route intraperitoneal. The conditions noted are these: in vivo. Summed up:
as §2

A further data set is described as follows: in vivo. The conditions noted are these: C57BL/6, mouse, brain/serum, ip, 9.14 umol/kg.
A short description of data set [4]: Renal toxicity in C57BL/6 mouse assessed effect on Fasn gene expression in kidney at 9.14 umol/kg, ip administered once daily for 7 days by Trizol reagent based RT-qPCR analysis. The data set is classed as organism-based. The conditions noted are these: in vivo, 168 h. The essentials:
(§3)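 Male C57BL/6 mice (n=5) were dosed once daily for 7 days i.p. with parent drug at […], equimolar prodrug, or vehicle. The vehicle was 1:1:8 Kolliphor:NMP:water. Target gene expression was compared between groups per tissue by 2-tailed unpaired t test.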
(In general: Quantitative PCR measures a nucleic acid by following its amplification.)

The conditions of data set [5]: mouse, in vivo, ip.
Data set [6] has as its system Mus musculus. As to the kind of experiment: In vivo agonist activity at PPAR in C57BL/6 mouse assessed upregulation of Pgc1-alpha gene expression at 9.14 umol/kg, ip administered once daily for 7 days by Trizol reagent based RT-qPCR analysis. The data set is classed as functional, organism-based. The essentials:
as §3

Data set [7] is described as follows: AUC (0.5 to 6 hrs) in C57BL/6 mouse serum at 9.14 umol/kg, ip by LC-MS/MS analysis. The data set is classed as ADME, organism-based. Further details: time upper 6 hr, dose 9.14 umol/kg, time lower 0.5 hr, route intraperitoneal. The conditions noted are these: in vivo. Summed up:
as §2

Data set [8] in a line: AUC (0.5 to 6 hrs) in C57BL/6 mouse brain assessed as 2-(4-(4-hydroxy-3-isopropyl-5-((4-nitrophenyl)ethynyl)-benzyl)-3,5-dimethylphenoxy)acetic acid level at 9.14 umol/kg, ip by LC-MS/MS analysis. The conditions noted are these: in vivo. The data set is classed as ADME, organism-based. Further details: time upper 6 hr, time lower 0.5 hr, dose 9.14 umol/kg, route intraperitoneal. The essentials: as §2

Data set [9] can be described thus: AUC (0.5 to 6 hrs) in C57BL/6 mouse serum assessed as 2-(4-(4-hydroxy-3-isopropyl-5-((4-nitrophenyl)ethynyl)-benzyl)-3,5-dimethylphenoxy)acetic acid level at 9.14 umol/kg, ip by LC-MS/MS analysis. The data set is classed as ADME, organism-based. More on the design: time 0.5-6 hr, dose 9.14 umol/kg, route intraperitoneal. The conditions noted are these: in vivo. Summed up:
as §2

Data set [10] in a line: Prodrug conversion in C57BL/6 mouse brain assessed as 2-(4-(4-hydroxy-3-isopropyl-5-((4-nitrophenyl)ethynyl)-benzyl)-3,5-dimethylphenoxy)acetic acid level at 9.14 umol/kg, ip measured after 1 hr in presence of FAAH inhibitor PF-3845 by LC-MS/MS analysis. The data set is classed as ADME, organism-based. The conditions noted are these: in vivo. Summed up:
as §1

A short description of data set [11]: Brain to serum concentration ratio, Kp of the compound in C57BL/6 mouse assessed as 2-(4-(4-hydroxy-3-isopropyl-5-((4-nitrophenyl)ethynyl)-benzyl)-3,5-dimethylphenoxy)acetic acid level at 9.14 umol/kg, ip by LC-MS/MS analysis. The data set is classed as ADME, organism-based. The essentials: (§4)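 Brain-to-serum ratio Kp was calculated from brain and serum parent-drug AUC0.5–6 h (ng/g*h). These AUCs came from male C57BL/6 mice (n=3 per time point) given parent drug or equimolar prodrug at […] i.p. in DMSO, sampled at 0.5, 2 and 6 h. Parent acid was quantified by LC-MS/MS with d₆-sobetirome internal standard.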

A short description of data set [12]: AUC (0.5 to 6 hrs) in C57BL/6 mouse serum assessed as tazarotenic acid level at 9.14 umol/kg, ip by LC-MS/MS analysis. The data set is classed as ADME, organism-based. Further details: time lower 0.5 hr, dose 9.14 umol/kg, time upper 6 hr, route intraperitoneal. The conditions noted are these: in vivo. Summed up: as §2
Data set [13] is described as follows: AUC (0.5 to 6 hrs) in C57BL/6 mouse brain assessed as tazarotenic acid level at 9.14 umol/kg, ip by LC-MS/MS analysis. The data set is classed as ADME, organism-based. The conditions noted are these: in vivo. More on the design: time lower 0.5 hr, dose 9.14 umol/kg, time upper 6 hr, route intraperitoneal. Summed up:
as §2

Data set [14] can be described thus: Hepatotoxicity in C57BL/6 mouse assessed effect on Rarres2 gene expression at 9.14 umol/kg, ip administered once daily for 7 days by Trizol reagent based RT-qPCR analysis. The conditions noted are these: in vivo, 168 h.
A short description of data set [15]: Prodrug conversion in C57BL/6 mouse brain assessed as tazarotenic acid level at 9.14 umol/kg, ip measured after 1 hr in presence of FAAH inhibitor PF-3845 by LC-MS/MS analysis. The conditions noted are these: in vivo. The data set is classed as ADME, organism-based. Summed up: as §1
Data set [16] concerns Mus musculus. Nature of the data set: In vivo agonist activity at RAR in C57BL/6 mouse assessed upregulation of Adam10 gene expression in brain at 9.14 umol/kg, ip administered once daily for 7 days by Trizol reagent based RT-qPCR analysis. The data set is classed as functional, organism-based. Summed up:
as §3

A short description of data set [17]: Brain to serum concentration ratio, Kp of the compound in C57BL/6 mouse assessed as tazarotenic acid level at 9.14 umol/kg, ip by LC-MS/MS analysis. The data set is classed as ADME, organism-based. The essentials: as §4
Data set [18] is described as follows: Prodrug conversion in C57BL/6 mouse brain assessed as [4-(4-hydroxy-3-iodophenoxy)-3,5-diiodophenyl]acetic acid level at 9.14 umol/kg, ip measured after 1 hr in presence of FAAH inhibitor PF-3845 by LC-MS/MS analysis. The data set is classed as ADME, organism-based. The conditions noted are these: in vivo. The essentials:
as §1

Data set [19] in a line: AUC (0.5 to 6 hrs) in C57BL/6 mouse brain assessed as [4-(4-hydroxy-3-iodophenoxy)-3,5-diiodophenyl]acetic acid level at 9.14 umol/kg, ip by LC-MS/MS analysis. The data set is classed as ADME, organism-based. Further details: dose 9.14 umol/kg, time upper 6 hr, time lower 0.5 hr, route intraperitoneal. The conditions noted are these: in vivo. Summed up: as §2
A short description of data set [20]: Brain to serum concentration ratio, Kp of the compound in C57BL/6 mouse assessed as [4-(4-hydroxy-3-iodophenoxy)-3,5-diiodophenyl]acetic acid level at 9.14 umol/kg, ip by LC-MS/MS analysis. The data set is classed as ADME, organism-based. The essentials:
as §4

A short description of data set [21]: AUC (0.5 to 6 hrs) in C57BL/6 mouse serum assessed as [4-(4-hydroxy-3-iodophenoxy)-3,5-diiodophenyl]acetic acid level at 9.14 umol/kg, ip by LC-MS/MS analysis. The data set is classed as ADME, organism-based. More on the design: dose 9.14 umol/kg, time 0.5-6 hr, route intraperitoneal. The conditions noted are these: in vivo. The essentials: as §2

Calls of active or inactive are those of the source. The rule behind the calls is not given here.

As to `C=C(c1ccc(C(=O)NC)cc1)c1cc2c(cc1C)C(C)(C)CCC2(C)C`, the Drug metabolism result in [1] is recorded as “Metabolite_Notdetected”. The AUC result in [2] is “Bld”; in [3], 4.933 ng·h/g.
Compound `CCO[C@@H](Cc1ccc(OCCc2ccc(OS(C)(=O)=O)cc2)cc1)C(=O)O` [TESAGLITAZAR] gave a Kp in “in vivo” of 0.004. The Activity result in data set [4] is reported as “Toxic”. For the same compound, the AUC in data set [5] amounted to 7.3 ng·h/g; in data set [7], 2107 ng·h/g. The outcome in the data set on Mus musculus [6] was inactive.
Take `O=C(O)Cc1cccc(OCCCN(Cc2cccc(C(F)(F)F)c2Cl)CC(c2ccccc2)c2ccccc2)c1`: the Kp in “in vivo” worked out at 0.21. For the same compound, the values for the AUC in [5] and in data set [7] were 1867 ng·h/g and 8853 ng·h/g, respectively.
With `CNC(=O)COc1cc(C)c(Cc2cc(C#Cc3ccc([N+](=O)[O-])cc3)c(O)c(C(C)C)c2)c(C)c1`, the values for the AUC in [8] and in [9] were 73.8 ng·h/g and 49.5 ng·h/g, respectively. The Drug metabolism result in [10] is “Metabolite_Notdetected”. For the same compound, the Kp in data set [11] is 1.5.
For `CC/C(=C(\c1ccc(O)cc1)c1ccc(/C=C/C(=O)O)cc1)c1ccccc1`, in “in vivo”, the Kp came to 1.35. Further, the AUC was determined as 228.2 ng·h/g in [5] and 169.3 ng·h/g in data set [7].
With `CNC(=O)c1ccc(C#Cc2ccc3c(c2)C(C)(C)CCS3)nc1`, the AUC in data set [12] is 51.34 ng·h/g; in [13], 104 ng·h/g. Further, in data set [14], the Activity entry was “Non-Toxic”. The Drug metabolism result in data set [15] is on record as “Metabolite_Notdetected”. In addition, the result in the data set on Mus musculus [16] was Active. Also, the Kp in [17] was determined as 2.03.
In the case of `CNC(=O)Cc1cc(I)c(Oc2ccc(O)c(I)c2)c(I)c1`, the Drug metabolism result in data set [18] is reported as “Metabolite_Detected”. Besides, the AUC in data set [19] was determined as 155.8 ng·h/g; in [21], 4020 ng·h/g. Moreover, in data set [20], the Kp was determined as 0.039.
With `CCCc1c(OCCCSc2ccc(CC(=O)O)cc2Cl)ccc2c(C(F)(F)F)noc12`, the Kp in the data set “in vivo” was found to be 0.03. For the same compound, the AUC was 67.35 ng·h/g in data set [5] and 2140 ng·h/g in data set [7].
